In data set [1] the test system is Enterococcus faecium. The data set is described as follows: In vitro minimum inhibitory concentration against Vancomycin resistant Enterococci faecium upon incubation at 37 degree C for 16 to 24 hr by dissolving in DMSO (1%). In kind it is functional. An outline of the steps:
(§1)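 Broth microdilution (modified NCCLS M7-A4). Enterococci grown to log phase in brain-heart infusion broth, seeded at (3-7) × 10⁵ CFU/mL. Compounds 2-fold diluted from DMSO stocks, 20 to 1.25 µg/mL, final 1% DMSO, in duplicate. Incubated 37 °C, 16-24 h, with shaking. OD600 read.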

Data set [2] relates to Staphylococcus aureus. The experiment in a line: In vitro minimum inhibitory concentration against Staphylococcus aureus upon incubation at 37 degree C for 16 to 24 hr by dissolving in DMSO (1%). In kind it is functional.
Data set [3] can be described thus: Maximum plasma concentration in mouse after peroral administration at 200 mg/kg. Format: ADME, organism-based. Conditions: po. More on the design: dose 200 mg/kg, route oral. An outline of the steps:
(§2)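 A single 200 mg/kg gavage dose in KOH-neutralized PBS was given to male Swiss-Webster mice. Blood was taken by cardiac puncture under halothane before dosing and at 15, 30, 60, 120 and 180 min. Heparinized plasma was deproteinized with equal-volume MeCN and quantified by C18 HPLC (282 nm) against a standard curve from compound-spiked plasma.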

The subject of data set [4] is Enterococcus faecalis. The data set is described as follows: Serum effect on MIC of compound was measured against Enterococcus faecalis as ratio of MIC value in presence and absence of 50% fetal calf serum. In kind it is functional. The procedure, abridged: (§3)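 Broth microdilution MIC was repeated with 50% fetal calf serum added to the growth medium (LB for S. aureus, brain-heart infusion broth for E. faecalis). The inoculum was (3-7) × 10^5 CFU/mL in 1% DMSO, incubated at 37 °C for 16-24 h, and read by OD600. The serum effect is the MIC with serum relative to the MIC without serum.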

Data set [5] in a line: Half life in mouse after peroral administration at 200 mg/kg. Format: ADME, organism-based. More on the design: dose 200 mg/kg, route oral. Conditions: in vivo, po. The procedure, abridged:
as §2

In data set [6] the test system is Enterococcus faecium. The data set is described as follows: In vitro minimum inhibitory concentration against Enterococcus fecium upon incubation at 37 degree C for 16 to 24 hr by dissolving in DMSO (1%). Format: functional. An outline of the steps:
as §1

For data set [7], the system named is Staphylococcus aureus. The data set is described as follows: Serum effect on MIC against Staphylococcus aureus (Smith) as ratio of MIC value in presence and absence of 50% fetal calf serum. In kind it is functional. The procedure, abridged:
as §3

The nature of data set [8]: Area under the plasma concentration curve determined in mouse after peroral administration at 200 mg/kg. Format: ADME, organism-based. More on the design: dose 200 mg/kg, route oral. Conditions: in vivo, po. The procedure, abridged:
as §2

For data set [9], the system named is Staphylococcus aureus. The experiment in a line: In vitro minimum inhibitory concentration against Methicillin-resistant Staphylococcus aureus upon incubation at 37 degree C for 16 to 24 hr by dissolving in DMSO (1%). In kind it is functional. An outline of the steps: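 Broth microdilution (modified NCCLS M7-A4). Staphylococci grown to log phase in Luria broth, seeded at (3-7) × 10⁵ CFU/mL. Compounds 2-fold diluted from DMSO stocks, 20 to 1.25 µg/mL, final 1% DMSO, in duplicate. Incubated 37 °C, 16-24 h, with shaking. OD600 read.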

Data set [10] deals with DNA polymerase III PolC-type (Bacillus subtilis (strain 168), UniProt P13267). The experiment in a line: Inhibitory concentration against Bacillus subtilis DNA polymerase IIIC using [3H]dTMP 250 pM (30 degree C for 10 min). The procedure, abridged:
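Homogeneous recombinant B. subtilis pol IIIC, 0.025-0.06 units, acted on activated calf thymus DNA with Mg2+, DTT, glycerol, dATP, dCTP, dTTP and [3H]dTTP, without dGTP. Compounds were serially diluted from DMSO. Reactions ran 10 min at 30 °C, were stopped with TCA-pyrophosphate, and the filter-collected precipitate was scintillation counted. Apparent Ki was read directly from this truncated assay; average standard deviation ±44%.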

For data set [11], the system named is Enterococcus faecalis. The data set is described as follows: In vitro minimum inhibitory concentration against Enterococcus faecalis upon incubation at 37 degree C for 16 to 24 hr by dissolving in DMSO (1%). In kind it is functional. The procedure, abridged: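 Log-phase E. faecalis was grown in brain-heart infusion broth and seeded at (3-7) × 10^5 CFU/mL. Duplicate 2-fold dilutions ran from 20 to 1.25 µg/mL, final 1% DMSO. After 16-24 h at 37 °C with shaking, OD600 was read.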

Data set [12] can be described thus: Area under the plasma concentration curve determined in mouse after subcutaneous administration at 20 mg/kg. More on the design: dose 20 mg/kg, route subcutaneous. Conditions: in vivo, sc. In kind it is ADME, organism-based. An outline of the steps:
(§4)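 Male Swiss-Webster mice got single sc doses of 20 or 60 mg/kg in 30% aqueous HP-β-cyclodextrin, or 20, 200 or 400 mg/kg in KOH-neutralized PBS. Groups of three were bled by cardiac puncture before dosing and at 5, 15, 30, 60, 120 and 180 min, plus 360 min at 400 mg/kg. Plasma drug was measured by C18 reverse-phase HPLC at 282 nm against a spiked-plasma standard curve.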

Data set [13] can be described thus: Area under the plasma concentration curve determined in mouse after subcutaneous administration at 200 mg/kg. In kind it is ADME, organism-based. More on the design: dose 200 mg/kg, route subcutaneous. Conditions: in vivo, sc. An outline of the steps:
as §4

The test system of data set [14] is Staphylococcus aureus. The data set is described as follows: Effect on survival of staphylococcus aureus (Smith) ip-infected mice at a concentration 10 mg/kg. In kind it is functional. The procedure, abridged: (§5)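 Male pathogen-free Swiss-Webster mice (20-24 g), groups of five, infected ip with ca. 10⁸ CFU log-phase S. aureus Smith (grown 37 °C in LB, washed, in 0.5 mL LB). Single ip dose 15 min post-infection, in 10% DMSO/peanut oil or PBS. Survivors counted at 72 h post-infection.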

Data set [15] is described as follows: Area under the plasma concentration curve determined in mouse after subcutaneous administration at 400 mg/kg. In kind it is ADME, organism-based. More on the design: dose 400 mg/kg, route subcutaneous. Conditions: in vivo, sc. The procedure, abridged:
as §4

Data set [16] can be described thus: Area under the plasma concentration curve determined in mouse after intravenous administration at 20 mg/kg. In kind it is ADME, organism-based. More on the design: dose 20 mg/kg, route intravenous. Conditions: in vivo. The procedure, abridged:
(§6)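 Male Swiss-Webster mice (20-24 g) got a 20 mg/kg tail-vein iv bolus, either in 30% aqueous HP-β-cyclodextrin or in PBS neutralized with KOH. Groups of three were bled by cardiac puncture under halothane before dosing and at 2, 5, 15, 30, 60 and 120 min. Heparinized plasma was MeCN-treated and run on C18 HPLC at 282 nm against a spiked-plasma standard curve.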

Data set [17] in a line: Maximum time taken to reach Cmax was determined in mouse after peroral administration at 200 mg/kg. In kind it is ADME, organism-based. More on the design: dose 200 mg/kg, route oral. Conditions: in vivo, po. The procedure, abridged:
as §2

Data set [18] concerns Staphylococcus aureus. The data set is described as follows: Effect on survival of staphylococcus aureus (Smith) ip-infected mice at a concentration 20 mg/kg. In kind it is functional. The procedure, abridged: as §5
The nature of data set [19]: Half life in mouse after intravenous administration at 20 mg/kg. In kind it is ADME, organism-based. Conditions: in vivo. More on the design: dose 20 mg/kg, route intravenous. An outline of the steps: as §6
Data set [20] can be described thus: Half life in mouse after subcutaneous administration at 20 mg/kg. Conditions: in vivo, sc. More on the design: dose 20 mg/kg, route subcutaneous. In kind it is ADME, organism-based. The procedure, abridged:
as §4

The nature of data set [21]: Area under the plasma concentration curve determined in mouse after subcutaneous administration at 60 mg/kg. In kind it is ADME, organism-based. More on the design: dose 60 mg/kg, route subcutaneous. Conditions: in vivo, sc. The procedure, abridged: as §4
A short description of data set [22]: Maximum plasma concentration in mouse after subcutaneous administration at 20 mg/kg. More on the design: dose 20 mg/kg, route subcutaneous. Format: ADME, organism-based. Conditions: sc. The procedure, abridged:
as §4

The nature of data set [23]: Maximum plasma concentration in mouse after subcutaneous administration at 60 mg/kg. In kind it is ADME, organism-based. More on the design: dose 60 mg/kg, route subcutaneous. Conditions: sc. The procedure, abridged: as §4
Data set [24] is described as follows: Maximum plasma concentration in mouse after intravenous administration at 20 mg/kg. More on the design: dose 20 mg/kg, route intravenous. Format: ADME, organism-based. The procedure, abridged:
as §6

Data set [25] in a line: Maximum time taken to reach Cmax was determined in mouse after subcutaneous administration at 20 mg/kg. Format: ADME, organism-based. More on the design: dose 20 mg/kg, route subcutaneous. Conditions: in vivo, sc. An outline of the steps: as §4
A short description of data set [26]: Maximum time taken to reach Cmax was determined in mouse after subcutaneous administration at 60 mg/kg. In kind it is ADME, organism-based. More on the design: dose 60 mg/kg, route subcutaneous. Conditions: in vivo, sc. An outline of the steps:
as §4

The test system of data set [27] is Staphylococcus aureus. The experiment in a line: In vitro minimum inhibitory concentration against Staphylococcus aureus (Smith) upon incubation at 37 degree C for 16 to 24 hr by dissolving in DMSO (1%). In kind it is functional.
Data set [28] relates to Staphylococcus aureus. The experiment in a line: Effect on survival of staphylococcus aureus (Smith) ip-infected mice at 20 mg/kg. In kind it is functional. An outline of the steps:
as §5

Structures are written as SMILES. Converted amounts (≈) assume the structure as drawn.

Chain of DNA polymerase III PolC-type (P13267 whole entry, the tested form may be a part): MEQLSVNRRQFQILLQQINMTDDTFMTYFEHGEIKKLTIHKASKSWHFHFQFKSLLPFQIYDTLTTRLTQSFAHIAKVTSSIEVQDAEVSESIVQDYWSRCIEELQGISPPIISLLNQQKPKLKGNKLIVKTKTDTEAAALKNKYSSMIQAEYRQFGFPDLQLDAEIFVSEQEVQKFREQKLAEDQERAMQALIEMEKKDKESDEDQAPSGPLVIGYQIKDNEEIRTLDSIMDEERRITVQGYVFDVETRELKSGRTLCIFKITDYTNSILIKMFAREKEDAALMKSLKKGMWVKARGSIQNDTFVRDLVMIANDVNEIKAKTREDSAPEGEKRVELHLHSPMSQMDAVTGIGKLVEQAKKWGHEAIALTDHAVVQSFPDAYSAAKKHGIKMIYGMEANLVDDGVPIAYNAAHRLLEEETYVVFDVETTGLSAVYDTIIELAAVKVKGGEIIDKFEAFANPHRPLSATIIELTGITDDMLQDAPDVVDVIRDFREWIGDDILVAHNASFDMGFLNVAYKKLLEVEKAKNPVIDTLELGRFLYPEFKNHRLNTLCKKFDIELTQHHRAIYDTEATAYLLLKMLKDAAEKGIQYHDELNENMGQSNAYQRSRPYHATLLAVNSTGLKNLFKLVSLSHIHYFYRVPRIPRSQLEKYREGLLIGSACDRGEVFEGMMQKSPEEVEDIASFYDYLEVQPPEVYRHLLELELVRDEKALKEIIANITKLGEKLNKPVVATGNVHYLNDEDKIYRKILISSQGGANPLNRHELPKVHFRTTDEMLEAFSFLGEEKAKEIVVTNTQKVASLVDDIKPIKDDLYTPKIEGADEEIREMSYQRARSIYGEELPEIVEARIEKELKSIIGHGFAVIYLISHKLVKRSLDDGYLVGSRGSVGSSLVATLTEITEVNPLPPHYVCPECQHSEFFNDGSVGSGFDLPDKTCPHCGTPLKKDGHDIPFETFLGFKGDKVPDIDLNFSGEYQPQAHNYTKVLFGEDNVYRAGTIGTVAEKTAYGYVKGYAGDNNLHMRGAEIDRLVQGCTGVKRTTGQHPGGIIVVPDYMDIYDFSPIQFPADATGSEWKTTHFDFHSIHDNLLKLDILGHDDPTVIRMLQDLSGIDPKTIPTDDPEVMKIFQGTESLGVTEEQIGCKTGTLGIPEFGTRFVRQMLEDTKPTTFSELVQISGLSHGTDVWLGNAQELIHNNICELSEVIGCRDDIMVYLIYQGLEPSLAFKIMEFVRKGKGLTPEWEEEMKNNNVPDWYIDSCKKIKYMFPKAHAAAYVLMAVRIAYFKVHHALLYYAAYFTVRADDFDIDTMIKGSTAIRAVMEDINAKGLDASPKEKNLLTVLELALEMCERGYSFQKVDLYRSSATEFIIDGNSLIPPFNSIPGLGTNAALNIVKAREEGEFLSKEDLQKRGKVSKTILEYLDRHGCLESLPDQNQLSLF

Usually MIC stands for the lowest concentration that inhibits growth of the organism. Read a high MIC as a less susceptible organism. The Cmax is the maximum level reached in the sampled fluid or tissue. For orientation: half-life means how long it takes for the measured level to halve. A lower half-life goes with rapid decline. In general, AUC refers to the area under the concentration-time curve, a measure of exposure. A higher AUC goes with high exposure. As usually defined, the Ki is the equilibrium dissociation constant of an inhibitor or competing ligand from its target. A low value points to a stronger hold on the target. In general, Tmax refers to the time from dosing to the highest level. `CCc1cc(Nc2cc(=O)n(CCCCN3CCOCC3)c(=O)[nH]2)ccc1C.Cl`: the minimum inhibitory concentration (MIC) against Enterococcus faecium [1] is 5 µg/mL; with Staphylococcus aureus [2], 10 µg/mL; against Enterococcus faecium [6], 10 µg/mL; against Staphylococcus aureus [9], 10 µg/mL; against Enterococcus faecalis [11] it was 5 µg/mL. Moreover, in data set [3], the Cmax came out at 7300 ng/mL. For the same molecule, the “MIC+/MIC-” value was determined as 2 in the data set on Enterococcus faecalis [4] and 1.7 in the data set on Staphylococcus aureus [7]. The half-life in data set [5] was 111 min. The AUC in data set [8] was found to be 15400 ng·h/mL; in [12], 6770 ng·h/mL; in data set [13] it was 26900 ng·h/mL; in [15], 50700 ng·h/mL; in [16], 3900 ng·h/mL. This molecule registered a Ki in data set [10] of 52 nM. Moreover, the Activity in the data set with Staphylococcus aureus [14] was found to be 4; in the data set on Staphylococcus aureus [18], 5. Further, the time to peak (Tmax) in [17] is 60 min.

As for `CCc1cc(Nc2cc(=O)n(CCCCO)c(=O)[nH]2)ccc1C`, the MIC in the data set on Enterococcus faecium [1], in the data set on Enterococcus faecium [6], with Staphylococcus aureus [9], in the data set on Enterococcus faecalis [11] and in the data set with Staphylococcus aureus [27] was 5 µg/mL (≈ 15.8 µM) each time. For the same molecule, the “MIC+/MIC-” value in the data set with Staphylococcus aureus [7] worked out at 7.5. Also, the Ki in data set [10] came to 55 nM. Also, the half-life stood at 33 min in [19] and 29.3 min in [20]. Besides, the figures for the AUC in data set [12], in data set [21] and in data set [16] were 7780 ng·h/mL, 20200 ng·h/mL and 4800 ng·h/mL, respectively. The Activity worked out at 3 with Staphylococcus aureus [14] and 5 in the data set on Staphylococcus aureus [18]. The highest concentration (Cmax) in data set [22] was found to be 5100 ng/mL; in data set [23], 13000 ng/mL; in data set [24], 53000 ng/mL. In addition, the Tmax in [25] and in data set [26] was 15 min throughout.

Turning to `CCc1cc(Nc2cc(=O)n(CCCCN3CCOCC3)c(=O)[nH]2)ccc1C`, the MIC with Enterococcus faecium [1] turned out to be 5 µg/mL (≈ 12.9 µM); against Staphylococcus aureus [2], 10 µg/mL (≈ 25.9 µM); in the data set with Enterococcus faecium [6] it was 2.5 µg/mL (≈ 6.47 µM); against Staphylococcus aureus [9], 10 µg/mL (≈ 25.9 µM); in the data set on Enterococcus faecalis [11] it was 5 µg/mL (≈ 12.9 µM). Further, the “MIC+/MIC-” value was determined as 3.2 with Enterococcus faecalis [4] and 2.3 in the data set with Staphylococcus aureus [7]. In addition, the Activity in the data set with Staphylococcus aureus [28] turned out to be 4; in the data set on Staphylococcus aureus [14], 2.
